Data taken from ChEMBL document CHEMBL1795318, “Development of tetrahydroisoquinoline-based hydroxamic acid derivatives: potent histone deacetylase inhibitors with marked in vitro and in vivo antitumor activities” (J Med Chem, 2011).
Activity calls are given as the source filed them. The calls are words filed in the database; no cut-off is given here.

Columns and labels:
[1] = target: T1, Histone deacetylase 8 (Homo sapiens, UniProt Q9BY41); test: Inhibition of HDAC8 after 30 mins by fluorescence microplate reader
T1 sequence (Q9BY41 whole entry): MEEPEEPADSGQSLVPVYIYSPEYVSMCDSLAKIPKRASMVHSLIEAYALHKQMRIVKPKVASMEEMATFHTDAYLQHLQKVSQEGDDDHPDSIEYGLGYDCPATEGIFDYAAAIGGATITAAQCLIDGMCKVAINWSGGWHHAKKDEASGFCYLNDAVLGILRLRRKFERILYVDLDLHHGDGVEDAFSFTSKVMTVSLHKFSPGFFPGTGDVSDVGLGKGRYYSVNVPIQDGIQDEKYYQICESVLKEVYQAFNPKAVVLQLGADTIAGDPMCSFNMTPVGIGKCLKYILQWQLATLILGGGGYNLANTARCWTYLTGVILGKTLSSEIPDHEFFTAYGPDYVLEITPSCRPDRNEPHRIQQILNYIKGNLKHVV
Outline: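 HDAC8 mixed with compound at various concentrations, fluorogenic substrate added, 37 °C for 30 min; stopped with developer containing trypsin and TSA. Fluorescence read after 20 min (ex 390/em 460 nm); inhibition relative to control wells, IC50 by regression of concentration/inhibition data; mean ± SD of at least three determinations.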

[2] = test system: MDA-MB-231; test: Cytotoxicity against human MDA-MB-231 cells after 48 hrs by MTT assay; format: functional, cell-based; details: MDA-MB-231, 48 h
[3] = test system: A549; test: Cytotoxicity against human A549 cells after 48 hrs by MTT assay; format: functional, cell-based; details: A549, 48 h
Outline: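 Cells kept in RPMI1640 with 10% FBS, 37 °C, 5% CO₂; seeded day before dosing, grown ≥4 h, treated with a concentration series for 48 h. MTT 0.5% solution added, 4 h further; formazan dissolved in DMSO 15 min, absorbance at 570 nm. Mean of three experiments.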

[4] = test system: NB-4; test: Cytotoxicity against human NB4 cells after 48 hrs by MTT assay; format: functional, cell-based; details: NB-4, 48 h
[5] = target: Histone deacetylase; test: Inhibition of HDAC in human HeLa cell nuclear extract after 30 mins by fluorescence microplate reader; format: protein assay
[6] = test system: HeLa; test: Cytotoxicity against human HeLa cells after 48 hrs by MTT assay; format: functional, cell-based
[7] = test system: K562; test: Cytotoxicity against human K562 cells after 48 hrs by MTT assay; format: functional, cell-based; details: K562, 48 h
[8] = test system: HL-60; test: Cytotoxicity against human HL60 cells after 48 hrs by MTT assay; format: functional, cell-based; details: HL-60, 48 h
[9] = target: T2, Protein deacetylase HDAC6 (Homo sapiens, UniProt Q9UBN7); test: Inhibition of HDAC6 in human HeLa cell nuclear extract after 30 mins by fluorescence microplate reader
T2 sequence (Q9UBN7 whole entry): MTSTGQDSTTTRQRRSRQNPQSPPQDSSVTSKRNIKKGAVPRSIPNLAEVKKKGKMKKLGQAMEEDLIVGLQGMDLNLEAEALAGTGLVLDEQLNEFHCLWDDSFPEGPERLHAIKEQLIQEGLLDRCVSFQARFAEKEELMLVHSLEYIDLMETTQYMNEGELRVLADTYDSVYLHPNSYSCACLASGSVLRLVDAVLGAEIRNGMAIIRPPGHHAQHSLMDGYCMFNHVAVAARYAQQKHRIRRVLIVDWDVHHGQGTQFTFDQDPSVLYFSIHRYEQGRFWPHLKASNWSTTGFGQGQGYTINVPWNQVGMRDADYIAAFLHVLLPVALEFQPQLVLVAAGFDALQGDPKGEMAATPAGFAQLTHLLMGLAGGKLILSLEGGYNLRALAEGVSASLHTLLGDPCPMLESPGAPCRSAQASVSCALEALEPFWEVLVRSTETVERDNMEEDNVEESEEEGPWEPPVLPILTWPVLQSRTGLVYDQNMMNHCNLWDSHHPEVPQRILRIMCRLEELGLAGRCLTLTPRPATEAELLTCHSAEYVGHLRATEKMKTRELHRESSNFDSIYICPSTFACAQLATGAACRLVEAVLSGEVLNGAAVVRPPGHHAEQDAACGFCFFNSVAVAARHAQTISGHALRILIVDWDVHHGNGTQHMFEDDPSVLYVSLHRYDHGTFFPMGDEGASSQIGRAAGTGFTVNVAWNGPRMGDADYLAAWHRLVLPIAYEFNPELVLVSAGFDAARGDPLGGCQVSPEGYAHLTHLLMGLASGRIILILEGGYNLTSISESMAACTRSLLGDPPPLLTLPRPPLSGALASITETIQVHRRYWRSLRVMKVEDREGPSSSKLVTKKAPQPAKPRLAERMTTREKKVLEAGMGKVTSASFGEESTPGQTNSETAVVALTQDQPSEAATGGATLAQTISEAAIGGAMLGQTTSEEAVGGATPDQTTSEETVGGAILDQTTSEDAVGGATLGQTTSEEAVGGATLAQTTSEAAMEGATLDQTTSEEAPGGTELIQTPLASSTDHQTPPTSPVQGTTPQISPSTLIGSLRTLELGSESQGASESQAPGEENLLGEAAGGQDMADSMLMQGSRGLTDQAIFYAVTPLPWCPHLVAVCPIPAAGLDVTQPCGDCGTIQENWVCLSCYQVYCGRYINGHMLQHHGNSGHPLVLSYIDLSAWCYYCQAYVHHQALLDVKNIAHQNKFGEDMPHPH

[10] = test system: MDA-MB-231; test: Antitumor activity against human MDA-MB-231 cells xenografted in athymic nude mouse assessed as tumor growth delay at 90 mg/kg, ip qd for 21 days; format: functional, organism-based; parameters: dose 90 mg/kg
[11] = test system: MDA-MB-231; test: Cell cycle arrest in human MDA-MB-231 cells assessed as accumulation at G1 phase at 0.5 uM after 48 hrs by flow cytometry analysis; format: functional, cell-based
[12] = Cytotoxicity against human ES2 cells after 48 hrs by MTT assay; format: functional, cell-based; details: ES-2, 48 h
[13] = test system: MDA-MB-231; test: Cell cycle arrest in human MDA-MB-231 cells assessed as accumulation at G2 phase at 2 to 5 uM after 48 hrs by flow cytometry analysis; format: functional, cell-based
[14] = test system: MDA-MB-231; test: Antitumor activity against human MDA-MB-231 cells xenografted in athymic nude mouse assessed as tumor growth inhibition at 90 mg/kg, ip qd for 21 days; format: functional; details: route intraperitoneal

Structure (SMILES) | IC50 [1] | IC50 [2] | IC50 [3] | IC50 [4] | IC50 [5] | IC50 [6] | IC50 [7] | IC50 [9] | further results
COc1ccc(NC(=O)[C@@H]2Cc3ccc(OCC(=O)NO)cc3CN2CCc2ccccc2)cc1 | 1020 nM |  |  |  |  |  |  |  | 
COc1ccc(NC(=O)[C@@H]2Cc3ccc(OCC(=O)NO)cc3CN2C(=O)c2ccccc2)cc1 | 164 nM | 3050 nM | 5950 nM |  |  |  |  |  | 
O=C(COc1ccc2c(c1)CN(C(=O)CCc1ccccc1)[C@H](C(=O)Nc1ccccc1)C2)NO | 759 nM |  |  |  |  |  |  |  | 
CC[C@H](C)[C@H](NC(=O)[C@@H]1CCCN1C(=O)OC(C)(C)C)C(=O)N1Cc2cc(OCC(=O)NO)ccc2C[C@H]1C(=O)Nc1ccc(OC)cc1 | 192 nM |  |  | 5150 nM | 65 nM | 184000 nM | 2320 nM | 141 nM | IC50 [8]: 76800 nM
COc1ccc(NC(=O)[C@@H]2Cc3ccc(OCC(=O)NO)cc3CN2C(=O)CCCc2ccccc2)cc1 | 114 nM | 2770 nM | 3580 nM |  |  |  |  |  | 
CC[C@H](C)[C@H](NC(=O)[C@@H](N)C(C)C)C(=O)N1Cc2cc(OCC(=O)NO)ccc2C[C@H]1C(=O)Nc1ccc(OC)cc1.Cl | 68 nM |  |  | 69900 nM | 73 nM | 118000 nM | 20400 nM | 163 nM | 
CC[C@H](C)[C@H](NC(=O)[C@@H](NC(=O)OC(C)(C)C)C(C)C)C(=O)N1Cc2cc(OCC(=O)NO)ccc2C[C@H]1C(=O)Nc1ccc(OC)cc1 | 201 nM |  |  | 63300 nM | 128 nM | 167000 nM | 2780 nM | 116 nM | 
COc1ccc(NC(=O)[C@@H]2Cc3ccc(OCC(=O)NO)cc3CN2C(=O)[C@H](Cc2ccc(O)cc2)NC(=O)OC(C)(C)C)cc1 | 175 nM |  |  |  |  |  |  |  | 
COc1ccc(NC(=O)[C@@H]2Cc3ccc(OCC(=O)NO)cc3CN2C(=O)[C@H](Cc2ccccc2)NC(=O)OC(C)(C)C)cc1 | 103 nM | 1290 nM | 12700 nM |  |  |  |  |  | 
COc1ccc(NC(=O)[C@@H]2Cc3ccc(OCC(=O)NO)cc3CN2C(=O)Cc2ccccc2)cc1 | 141 nM | 4450 nM | 117000 nM |  |  |  |  |  | 
CC[C@H](C)[C@H](NC(=O)C1CCN(C(=O)OC(C)(C)C)CC1)C(=O)N1Cc2cc(OCC(=O)NO)ccc2C[C@H]1C(=O)Nc1ccc(OC)cc1 | 147 nM |  |  | 68200 nM | 214 nM | > 200000 nM | 12300 nM | 164 nM | 
COc1ccc(NC(=O)[C@@H]2Cc3ccc(OCC(=O)NO)cc3CN2C(=O)[C@@H](NC(=O)OC(C)(C)C)C(C)C)cc1 | 104 nM | 1580 nM | 840 nM |  |  |  |  |  | 
COc1ccc(NC(=O)[C@@H]2Cc3ccc(OCC(=O)NO)cc3CN2C(=O)CNC(=O)OC(C)(C)C)cc1 | 514 nM |  |  |  |  |  |  |  | 
CC[C@H](C)[C@@H](CN1Cc2cc(OCC(=O)NO)ccc2C[C@H]1C(=O)Nc1ccc(OC)cc1)NC(=O)OC(C)(C)C | 263 nM | 2200 nM |  | 3870 nM | 447 nM | 29200 nM | 7000 nM | 94 nM | Activity [10]: Active; Activity [11]: Active; IC50 [12]: 7200 nM; Activity [13]: Active; T/C [14]: 47%; IC50 [8]: 42700 nM
COc1ccc(NC(=O)[C@@H]2Cc3ccc(OCC(=O)NO)cc3CN2Cc2ccccc2)cc1 | 1920 nM |  |  |  |  |  |  |  | 
COc1ccc(NC(=O)[C@@H]2Cc3ccc(OCC(=O)NO)cc3CN2C(=O)[C@@H](N)C(C)C)cc1 | 1020 nM |  |  |  |  |  |  |  | 
